Reference: ChEMBL document CHEMBL1154334, “Effect of the structure of adenosine mimic of bisubstrate-analog inhibitors on their activity towards basophilic protein kinases” (Bioorg Med Chem Lett, 2009)

How the values were obtained:
[1] = target: T1, cAMP-dependent protein kinase catalytic subunit alpha (Homo sapiens, UniProt P17612); assay: Inhibition of PKACalpha in presence of […]
[2] = target: RAC-gamma serine/threonine-protein kinase (Homo sapiens, UniProt Q9Y243); assay: Inhibition of PKBgamma in presence of 100 uM ATP
How it was run: (§1)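 Kinetic phosphorylation assays with PKA catalytic subunit (PKAc) or PKB catalytic subunit (PKBc) at fixed ATP. ATP Km values taken as 20 for PKAc and 100 for PKBc.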

[3] = target: Rho-associated protein kinase 2 (Homo sapiens, UniProt O75116); assay: Displacement of ARC583 from ROCK2
[4] = target: T1, cAMP-dependent protein kinase catalytic subunit alpha; assay: Inhibition of PKACalpha in presence of 100 uM ATP; how it was run: as §1

Chain of RAC-gamma serine/threonine-protein kinase (Q9Y243 whole entry): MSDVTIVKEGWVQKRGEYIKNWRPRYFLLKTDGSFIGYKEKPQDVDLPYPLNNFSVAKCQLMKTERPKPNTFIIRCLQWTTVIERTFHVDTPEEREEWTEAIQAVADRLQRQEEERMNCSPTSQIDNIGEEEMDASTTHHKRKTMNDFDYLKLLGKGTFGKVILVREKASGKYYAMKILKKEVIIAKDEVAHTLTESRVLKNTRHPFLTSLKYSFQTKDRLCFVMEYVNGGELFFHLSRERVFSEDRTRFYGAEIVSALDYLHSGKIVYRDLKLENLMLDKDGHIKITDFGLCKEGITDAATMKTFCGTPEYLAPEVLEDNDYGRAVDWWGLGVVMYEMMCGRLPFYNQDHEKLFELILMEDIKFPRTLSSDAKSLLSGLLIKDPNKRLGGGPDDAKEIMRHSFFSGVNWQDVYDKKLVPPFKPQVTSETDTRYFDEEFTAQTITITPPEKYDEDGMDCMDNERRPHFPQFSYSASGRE
Chain of Rho-associated protein kinase 2 (O75116 whole entry): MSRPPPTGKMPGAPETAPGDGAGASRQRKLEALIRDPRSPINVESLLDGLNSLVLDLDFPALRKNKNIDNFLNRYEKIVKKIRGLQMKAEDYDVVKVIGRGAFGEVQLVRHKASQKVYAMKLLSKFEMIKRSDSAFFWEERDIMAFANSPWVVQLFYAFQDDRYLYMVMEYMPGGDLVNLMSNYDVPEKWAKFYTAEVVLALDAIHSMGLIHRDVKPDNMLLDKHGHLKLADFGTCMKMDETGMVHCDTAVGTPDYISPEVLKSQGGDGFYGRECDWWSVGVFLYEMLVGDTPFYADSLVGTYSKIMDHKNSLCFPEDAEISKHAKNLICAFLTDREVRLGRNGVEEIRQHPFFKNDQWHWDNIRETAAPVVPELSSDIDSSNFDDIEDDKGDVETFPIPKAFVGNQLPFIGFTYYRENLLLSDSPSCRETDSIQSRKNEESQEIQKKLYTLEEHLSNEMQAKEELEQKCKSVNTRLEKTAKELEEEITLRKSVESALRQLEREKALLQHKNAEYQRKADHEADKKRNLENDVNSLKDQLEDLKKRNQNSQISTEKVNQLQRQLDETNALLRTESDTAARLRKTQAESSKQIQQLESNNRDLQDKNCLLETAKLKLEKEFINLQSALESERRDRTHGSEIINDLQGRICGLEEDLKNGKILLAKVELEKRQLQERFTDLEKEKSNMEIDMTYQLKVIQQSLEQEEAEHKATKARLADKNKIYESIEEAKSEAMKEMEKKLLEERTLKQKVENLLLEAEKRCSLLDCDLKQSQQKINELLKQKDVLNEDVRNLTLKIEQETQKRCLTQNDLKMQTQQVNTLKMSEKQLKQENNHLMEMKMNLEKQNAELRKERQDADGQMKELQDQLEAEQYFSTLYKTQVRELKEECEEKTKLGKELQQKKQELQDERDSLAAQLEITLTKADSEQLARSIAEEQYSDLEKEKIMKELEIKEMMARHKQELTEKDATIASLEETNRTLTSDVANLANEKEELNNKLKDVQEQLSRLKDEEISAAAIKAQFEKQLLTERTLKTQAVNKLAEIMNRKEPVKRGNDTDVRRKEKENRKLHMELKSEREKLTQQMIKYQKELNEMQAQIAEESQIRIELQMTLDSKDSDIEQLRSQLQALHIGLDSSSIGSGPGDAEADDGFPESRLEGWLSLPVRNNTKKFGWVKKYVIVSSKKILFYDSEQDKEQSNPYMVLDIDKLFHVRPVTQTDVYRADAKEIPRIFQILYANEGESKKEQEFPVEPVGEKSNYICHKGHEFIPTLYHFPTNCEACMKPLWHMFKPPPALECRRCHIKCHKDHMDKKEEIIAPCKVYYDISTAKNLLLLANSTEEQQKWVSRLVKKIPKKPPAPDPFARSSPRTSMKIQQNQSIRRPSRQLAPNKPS

| SMILES | IC50 [1] [µM] | IC50 [2] [µM] | Kd [3] [µM] | IC50 ([4]; read-out: IC50) [µM] | IC50 [4] |
| --- | --- | --- | --- | --- | --- |
| NCCCC[C@@H](NC(=O)CCCCCNC(=O)c1cccc(-c2ccnc(N)n2)c1)C(=O)NCCCCCC(=O)N[C@H](CCCN=C(N)N)C(=O)N[C@H](CCCN=C(N)N)C(N)=O |  | 4.6 | 0.036 | 0.061 |  |
| N=C(N)NCCC[C@@H](NC(=O)[C@@H](CCCNC(=N)N)NC(=O)CCCCCNC(=O)[C@@H](CCCCN)NC(=O)CCCCCNC(=O)c1cn(-c2ncnc3[nH]cnc23)nn1)C(N)=O |  | 27 | 0.8 |  |  |
| CC(=O)NCCCCCC(=O)N[C@H](CCCCN)C(=O)NCCCCCC(=O)N[C@H](CCCNC(=N)N)C(=O)N[C@H](CCCNC(=N)N)C(N)=O |  | > 2000 | 123 |  | Not Active |

These reach a lower IC50 [2]. Values come first.

| IC50 [1] [µM] | IC50 [2] [µM] | Kd [3] [µM] | IC50 ([4]; read-out: IC50) [µM] | IC50 [4] | SMILES |
| --- | --- | --- | --- | --- | --- |
| 0.082 | 0.27 | < 0.003 |  |  | N=C(N)NCCC[C@@H](NC(=O)[C@@H](CCCNC(=N)N)NC(=O)CCCCCNC(=O)[C@@H](CCCCN)NC(=O)CCCCCNC(=O)c1ccc(-c2ccnc(N)n2)s1)C(N)=O |
|  | 0.9 | 0.0038 | 0.39 |  | NCCCC[C@@H](NC(=O)CCCCCNC(=O)c1cccc(-c2ccncc2)c1)C(=O)NCCCCCC(=O)N[C@H](CCCN=C(N)N)C(=O)N[C@H](CCCN=C(N)N)C(N)=O |
| 0.0049 | 0.042 |  |  |  | NCCCC[C@H](NC(=O)[C@@H](CCCN=C(N)N)NC(=O)[C@@H](CCCN=C(N)N)NC(=O)[C@@H](CCCN=C(N)N)NC(=O)[C@@H](CCCN=C(N)N)NC(=O)[C@@H](CCCN=C(N)N)NC(=O)[C@@H](CCCN=C(N)N)NC(=O)CCCCCNC(=O)[C@@H](CCCCN)NC(=O)CCCCCNC(=O)c1ccc(-c2ccnc(N)n2)s1)C(N)=O |
